Laboratory results reported in ChEMBL document CHEMBL4346737, “Synthesis and evaluation of tetrahydropyrazolopyridine inhibitors of anion exchange protein SLC26A4 (pendrin)” (Bioorg Med Chem Lett, 2019).

The molecules below were run against T1, Pendrin (Homo sapiens, UniProt O43511) (assay: Inhibition of human PDS stably expressed in FRT cells coexpressing EYFP-H148Q/I152L/F46L assessed as reduction in I-/Cl- exchange incubated for 10 mins by fluorescence based assay).
T1 sequence (O43511 whole entry): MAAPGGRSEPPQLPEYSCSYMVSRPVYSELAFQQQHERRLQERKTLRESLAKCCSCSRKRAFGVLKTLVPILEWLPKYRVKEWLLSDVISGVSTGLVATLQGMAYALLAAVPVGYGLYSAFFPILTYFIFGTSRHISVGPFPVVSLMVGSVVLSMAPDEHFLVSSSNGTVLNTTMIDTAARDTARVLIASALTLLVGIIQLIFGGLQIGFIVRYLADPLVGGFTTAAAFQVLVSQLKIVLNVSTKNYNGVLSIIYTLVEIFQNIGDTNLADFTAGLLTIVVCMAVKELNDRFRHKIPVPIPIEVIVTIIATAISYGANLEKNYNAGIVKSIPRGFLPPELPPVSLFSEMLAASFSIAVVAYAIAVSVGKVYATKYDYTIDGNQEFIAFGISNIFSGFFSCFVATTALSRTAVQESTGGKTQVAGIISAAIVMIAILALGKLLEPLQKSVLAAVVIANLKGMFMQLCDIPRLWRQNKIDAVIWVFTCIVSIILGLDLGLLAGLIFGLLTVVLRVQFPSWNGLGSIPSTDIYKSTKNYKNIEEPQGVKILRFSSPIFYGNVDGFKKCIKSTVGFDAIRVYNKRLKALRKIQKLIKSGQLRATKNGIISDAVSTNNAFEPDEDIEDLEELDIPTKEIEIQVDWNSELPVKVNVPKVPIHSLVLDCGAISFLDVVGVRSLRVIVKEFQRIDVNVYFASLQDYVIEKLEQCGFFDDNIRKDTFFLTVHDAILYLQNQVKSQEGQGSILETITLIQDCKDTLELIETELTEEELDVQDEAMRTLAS
Assay type: cell-based

Row | IC50 [µM] | Structure (SMILES)
1 | 7 | Cn1nc(COc2cccc(F)c2)c2c1CCN(C(=O)Nc1ccc(Cl)cc1)C2

Each molecule was assayed against T2, Pendrin (Mus musculus, UniProt Q9R155) (assay: Inhibition of mouse PDS stably expressed in FRT cells coexpressing EYFP-H148Q/I152L/F46L assessed as reduction in I-/Cl- exchange incubated for 10 mins by fluorescence based assay).
T2 sequence (Q9R155 whole entry): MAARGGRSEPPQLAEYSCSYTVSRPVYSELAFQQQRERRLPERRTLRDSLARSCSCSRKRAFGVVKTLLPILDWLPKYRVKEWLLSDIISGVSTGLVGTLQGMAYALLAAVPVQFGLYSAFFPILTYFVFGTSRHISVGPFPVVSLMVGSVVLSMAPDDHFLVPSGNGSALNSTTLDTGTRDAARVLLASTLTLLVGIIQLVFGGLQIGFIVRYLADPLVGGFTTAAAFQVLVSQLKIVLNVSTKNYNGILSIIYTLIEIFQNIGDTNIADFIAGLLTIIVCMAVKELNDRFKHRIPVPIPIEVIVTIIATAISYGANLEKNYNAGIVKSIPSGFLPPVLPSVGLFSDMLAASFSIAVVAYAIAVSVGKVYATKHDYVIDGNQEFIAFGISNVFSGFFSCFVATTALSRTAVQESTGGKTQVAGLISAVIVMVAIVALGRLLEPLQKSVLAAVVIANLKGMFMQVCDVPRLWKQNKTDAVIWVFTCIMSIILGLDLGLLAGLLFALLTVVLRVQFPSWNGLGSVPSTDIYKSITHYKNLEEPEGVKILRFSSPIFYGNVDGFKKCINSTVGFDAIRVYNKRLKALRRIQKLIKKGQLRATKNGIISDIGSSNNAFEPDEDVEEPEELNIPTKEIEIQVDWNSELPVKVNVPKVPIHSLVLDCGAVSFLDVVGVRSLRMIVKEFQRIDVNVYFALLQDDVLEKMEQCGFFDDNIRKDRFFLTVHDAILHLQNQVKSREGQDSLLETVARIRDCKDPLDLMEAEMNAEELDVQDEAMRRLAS
Assay type: cell-based
In short: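 Fischer rat thyroid cells stably co-expressing murine pendrin and the halide-sensing YFP variant were used for Cl–/I– exchange. An I–-containing solution was added to the cells, and exchange was followed as the rate of fluorescence decrease. Inhibition was read as a slower decline in fluorescence.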

Row | Structure (SMILES) | IC50 [µM]
2 | CC(C)NC(=O)N1CCc2c(c(COc3cc(F)cc(F)c3)nn2C)C1 | > 10
3 | CN(C)c1ccc(NC(=S)N2CCc3c(c(COc4cc(F)cc(F)c4)nn3C)C2)cc1 | > 10
4 | Cn1nc(C(=O)O)c2c1CCN(C(=O)Nc1ccc(Cl)cc1)C2 | > 10
5 | Cn1nc(COc2cc(F)cc(F)c2)c2c1CCN(C(=S)Nc1ccc(Cl)cc1)C2 | > 10
6 | Cn1nc(COc2cc(F)cc(F)c2)c2c1CCN(S(=O)(=O)c1ccc(Cl)cc1)C2 | > 10
7 | Cn1nc(COc2cc(F)cc(F)c2)c2c1CCN(C(=S)NC1CCCCC1)C2 | > 10
8 | CCOC(=O)c1nn(C)c2c1CN(C(=O)Nc1ccc(Cl)cc1)CC2 | > 10
9 | Cn1nc(COc2cc(F)cc(F)c2)c2c1CCN(S(C)(=O)=O)C2 | > 10
10 | Cn1nc(COc2cc(F)cc(F)c2)c2c1CCN(S(=O)(=O)c1ccc(C(F)(F)F)cc1)C2 | > 10
11 | CCN(CC)S(=O)(=O)N1CCc2c(c(COc3cc(F)cc(F)c3)nn2C)C1 | > 10

Other lines, results leading:

Row | IC50 [µM] | Structure (SMILES)
12 | > 10 | Cn1nc(COc2cc(F)cc(F)c2)c2c1CCN(C(=O)NC1CCCCC1)C2
13 | > 10 | Cn1nc(COc2cc(F)cc(F)c2)c2c1CCN(C(=O)NC(=O)c1ccccc1)C2
14 | 3.3 | Cn1nc(COc2cc(F)cc(F)c2)c2c1CCN(C(=O)Nc1ccc(Br)cc1)C2
15 | 4.6 | Cn1nc(COc2ccc(F)c(F)c2)c2c1CCN(C(=O)Nc1ccc(Cl)cc1)C2
16 | 3.3 | Cn1nc(COc2cc(F)c(F)c(F)c2)c2c1CCN(C(=O)Nc1ccc(Cl)cc1)C2
17 | 3.1 | Cn1nc(COc2cc(F)cc(F)c2)c2c1CCN(C(=O)Nc1ccc(Cl)cc1)C2
